According to ChEMBL document CHEMBL3745705, “Discovery of Oral VEGFR-2 Inhibitors with Prolonged Ocular Retention That Are Efficacious in Models of Wet Age-Related Macular Degeneration” (J Med Chem, 2015):
≈ marks a conversion by molar mass, not a printed value. Values belong to the molecule of their own block, whether it stands above or below them.

How the values were obtained:
[1] = Aqueous solubility of the compound at pH 6.8; details: aqueous medium
Mus musculus [2] = organism: Mus musculus; assay: animal or person; details: C57BL/6, po, read-out: INH
[3] = Dose normalized Cmax in Brown Norway rat posteior eye cup at 2 mg/kg, po; format: ADME, organism-based; details: in vivo
How it was run: (§1)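 Single oral dose to three-month-old Brown Norway rats as a suspension in 0.5% MC/0.1% tween 80, WFI. Retina, posterior eye cup (RPE/choroid/sclera) and plasma collected from 2 rats per time point up to 144 h. Tissues homogenized, plasma proteins precipitated, drug quantified by LC-MS/MS.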

Plasma [4] = assay: Dose normalized plasma concentration in Brown Norway rat plasma at 2 mg/kg, po measured at 24 hrs by LC-MS/MS analysis; format: ADME, organism-based; details: in vivo; how it was run: as §1
[5] = biological target: Voltage-gated inwardly rectifying potassium channel KCNH2 (Homo sapiens, UniProt Q12809); assay: Inhibition of human ERG channel by automated Q-patch assay
Voltage-gated inwardly rectifying potassium channel KCNH2, sequence (Q12809 whole entry): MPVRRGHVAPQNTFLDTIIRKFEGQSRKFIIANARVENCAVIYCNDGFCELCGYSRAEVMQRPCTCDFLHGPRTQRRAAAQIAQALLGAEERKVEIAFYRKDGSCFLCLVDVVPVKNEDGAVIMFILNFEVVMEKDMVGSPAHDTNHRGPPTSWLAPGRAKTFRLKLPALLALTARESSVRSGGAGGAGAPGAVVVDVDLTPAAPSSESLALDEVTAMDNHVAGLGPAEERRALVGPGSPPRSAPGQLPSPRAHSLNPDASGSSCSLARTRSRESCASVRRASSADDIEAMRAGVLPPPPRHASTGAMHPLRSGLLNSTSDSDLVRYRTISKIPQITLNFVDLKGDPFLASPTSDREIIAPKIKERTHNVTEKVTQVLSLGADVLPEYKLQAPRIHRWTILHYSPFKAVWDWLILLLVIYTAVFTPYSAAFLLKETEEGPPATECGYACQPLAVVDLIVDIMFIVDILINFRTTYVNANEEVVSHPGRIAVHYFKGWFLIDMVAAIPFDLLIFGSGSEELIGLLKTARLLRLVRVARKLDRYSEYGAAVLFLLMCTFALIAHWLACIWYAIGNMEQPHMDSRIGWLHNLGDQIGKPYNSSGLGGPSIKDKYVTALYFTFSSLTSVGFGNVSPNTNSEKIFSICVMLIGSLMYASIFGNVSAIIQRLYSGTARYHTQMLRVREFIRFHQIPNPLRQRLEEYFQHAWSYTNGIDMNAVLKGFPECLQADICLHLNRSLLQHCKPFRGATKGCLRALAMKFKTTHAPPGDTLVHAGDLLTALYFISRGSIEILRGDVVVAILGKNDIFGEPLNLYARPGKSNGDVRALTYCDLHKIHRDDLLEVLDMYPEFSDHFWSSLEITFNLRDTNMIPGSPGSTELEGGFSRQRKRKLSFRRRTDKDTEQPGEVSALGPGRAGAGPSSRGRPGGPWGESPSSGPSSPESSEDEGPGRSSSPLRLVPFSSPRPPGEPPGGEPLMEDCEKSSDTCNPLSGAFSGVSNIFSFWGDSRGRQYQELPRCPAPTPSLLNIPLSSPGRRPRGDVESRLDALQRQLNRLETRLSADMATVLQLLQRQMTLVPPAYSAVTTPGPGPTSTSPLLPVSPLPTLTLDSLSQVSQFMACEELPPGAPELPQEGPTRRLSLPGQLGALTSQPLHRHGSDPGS

[6] = Dose normalized Cmax in Brown Norway rat retina at 2 mg/kg, po; format: ADME, organism-based; details: in vivo; how it was run: as §1
[7] = Half life in Brown Norway rat at 3 mg/kg, po or 1 mg/kg, iv by LC-MS/MS analysis; format: ADME, organism-based; details: in vivo
[8] = Dose normalized AUC (0 to 24 hrs) in Brown Norway rat posteior eye cup at 2 mg/kg, po; format: ADME, organism-based; details: in vivo
Rattus norvegicus [9] = assay: AUC (0 to 8 hrs) in Brown Norway rat at 3 mg/kg, po by LC-MS/MS analysis; format: ADME, organism-based; parameters: dose 3 mg/kg, time < 8 hr, route oral; details: in vivo
[10] = Cmax in Brown Norway rat at 3 mg/kg, po or 1 mg/kg, iv by LC-MS/MS analysis; format: ADME, organism-based; details: in vivo
[11] = Volume of distribution at steady state in Brown Norway rat at 3 mg/kg, po or 1 mg/kg, iv by LC-MS/MS analysis; format: ADME, organism-based; details: in vivo, read-out: Vdss
Rattus norvegicus [12] = assay: Oral bioavailability in Brown Norway rat at 3 mg/kg by LC-MS/MS analysis; format: ADME, organism-based; details: in vivo
Rattus norvegicus [13] = assay: Antiangiogenic activity in po dosed Brown Norway rat laser-induced choroidal neovascularization model assessed as inhibition of neovascular lesion formation administered qd for 14 days by microscopic analysis; format: functional; details: 336 h
How it was run: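 Male Brown Norway rats, about 12 weeks old, dosed by oral gavage starting about 1 h before laser. Lesions were made under ketamine/xylazine i.p. (40–80 / 5–10 mg/kg) with 532 nm laser pulses (30 ms, 190 mW, 200 µm spot), about 4 lesions per eye and 10 rats per group. Vessels were labelled with i.v. 2,000 kD FITC dextran, eyes fixed in 4% paraformaldehyde, and CNV area measured blinded.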

[14] = Dose normalized AUC (0 to 24 hrs) in Brown Norway rat retina at 2 mg/kg, po; format: ADME, organism-based; details: in vivo
Plasma [15] = assay: Dose normalized Cmax in Brown Norway rat plasma at 2 mg/kg, po; format: ADME, organism-based; details: in vivo; how it was run: as §1
[16] = Dose normalized drug uptake in Brown Norway rat retina at 2 mg/kg, po by LC-MS/MS analysis; format: ADME, organism-based; details: in vivo; how it was run: as §1
Mus musculus [17] = assay: Antiangiogenic activity in po dosed C57BL/6 mouse laser-induced choroidal neovascularization assessed as inhibition of neovascular lesion formation administered qd for 6 days measured on day 7 by microscopic analysis; format: functional; details: C57BL/6, po
Plasma [18] = assay: Dose normalized AUC (0 to 24 hrs) in Brown Norway rat plasma at 2 mg/kg, po; format: ADME, organism-based; details: in vivo
[19] = Drug uptake in Brown Norway rat posteior eye cup at 2 mg/kg, po; format: ADME, organism-based; details: in vivo; how it was run: as §1
[20] = Dose normalized Cmax in Brown Norway rat retina at 6 mg/kg, po; format: ADME, organism-based; details: in vivo
Plasma [21] = assay: Dose normalized AUC (0 to 24 hrs) in Brown Norway rat plasma at 6 mg/kg, po; format: ADME, organism-based; details: in vivo
[22] = Dose normalized drug uptake in Brown Norway rat posteior eye cup at 6 mg/kg, po; format: ADME, organism-based; details: in vivo
[23] = Dose normalized drug uptake in Brown Norway rat retina at 6 mg/kg, po by LC-MS/MS analysis; format: ADME, organism-based; details: in vivo
[24] = Dose normalized AUC (0 to 24 hrs) in Brown Norway rat posteior eye cup at 6 mg/kg, po; format: ADME, organism-based; details: in vivo
[25] = Half life in Brown Norway rat at 10 mg/kg, po or 1 mg/kg, iv by LC-MS/MS analysis; format: ADME, organism-based; details: in vivo
How it was run: (§2)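 Brown Norway rats dosed i.v. at 1 mg/kg (n = 2; NMP/PG/cremophorEL/PBS or NMP/PEG 300/WFI vehicle) or p.o. at 3 or 10 mg/kg (n = 3; 0.5% MC/0.1% tween 80, WFI). Clearance, Vdss, t1/2, Cmax, AUC 0-8h and oral bioavailability calculated from plasma levels.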

Plasma [26] = assay: Dose normalized plasma concentration in Brown Norway rat plasma at 6 mg/kg, po measured at 24 hrs by LC-MS/MS analysis; format: ADME, organism-based; details: in vivo
[27] = Cmax in Brown Norway rat at 10 mg/kg, po or 1 mg/kg, iv by LC-MS/MS analysis; format: ADME, organism-based; details: in vivo; how it was run: as §2
Plasma [28] = assay: Dose normalized Cmax in Brown Norway rat plasma at 6 mg/kg, po; format: ADME, organism-based; details: in vivo
Rattus norvegicus [29] = assay: AUC (0 to 8 hrs) in Brown Norway rat at 10 mg/kg, po by LC-MS/MS analysis; format: ADME, organism-based; parameters: dose 10 mg/kg, time < 8 hr, route oral; details: in vivo
[30] = Dose normalized AUC (0 to 24 hrs) in Brown Norway rat retina at 6 mg/kg, po; format: ADME, organism-based; details: in vivo
Rattus norvegicus [31] = assay: Oral bioavailability in Brown Norway rat at 10 mg/kg by LC-MS/MS analysis; format: ADME, organism-based; details: in vivo; how it was run: as §2
[32] = Volume of distribution at steady state in Brown Norway rat at 10 mg/kg, po or 1 mg/kg, iv by LC-MS/MS analysis; format: ADME, organism-based; details: in vivo, read-out: Vdss; how it was run: as §2
[33] = Dose normalized Cmax in Brown Norway rat posteior eye cup at 6 mg/kg, po; format: ADME, organism-based; details: in vivo

SMILES: CC(=O)N1CCc2c(ncnc2Oc2ccc3c(ccn3C(=O)Nc3cccc(C(F)(F)F)c3)c2)C1
inhibition in vivo at 10 mg/kg (Mus musculus [2]): 0%

SMILES: C[C@@H]1NCc2ncnc(Oc3ccc4c(ccn4C(=O)Nc4cc(C(C)(C)C)on4)c3)c21
inhibition in vivo at 10 mg/kg (Mus musculus [2]): 33%

SMILES: CNCc1cc(Oc2ccc3c(ccn3C(=O)Nc3ccc(F)c(C(F)(F)F)c3)c2)ncn1
inhibition in vivo at 10 mg/kg (Mus musculus [2]): 92%

SMILES: C[C@@H]1Cc2c(ncnc2Oc2ccc3c(ccn3C(=O)Nc3cc(C4(C)CC4)[nH]n3)c2)CN1
inhibition in vivo at 10 mg/kg (Mus musculus [2]): 48%

SMILES: O=C(Nc1cccc(C(F)(F)F)c1)n1ccc2cc(Oc3ncnc4c3CNCC4)ccc21
inhibition in vivo at 10 mg/kg (Mus musculus [2]): 0%

SMILES: Nc1cc(Oc2ccc3c(ccn3C(=O)Nc3cccc(C(F)(F)F)c3)c2)ncn1
solubility [1]: < 5 µM | inhibition in vivo at 10 mg/kg (Mus musculus [2]): 44%

SMILES: CC1(c2cc(NC(=O)n3ccc4cc(Oc5ncnc6c5CNC6)ccc43)no2)CC1
inhibition in vivo at 10 mg/kg (Mus musculus [2]): 90%

SMILES: O=C(Nc1cccc(C(F)(F)F)c1)n1ccc2cc(Oc3cc(CO)ncn3)ccc21
inhibition in vivo at 10 mg/kg (Mus musculus [2]): 45%

The next lines start with results.

solubility [1]: 20 µM (≈ 8.37 µg/mL)
SMILES: CC(C)(C)c1cc(NC(=O)n2ccc3cc(Oc4ncnc5c4CNC5)ccc32)no1
inhibition in vivo at 10 mg/kg (Mus musculus [2]): 83%

solubility [1]: < 5 µM
SMILES: CCN1CCc2c(ncnc2Oc2ccc3c(ccn3C(=O)Nc3cccc(C(F)(F)F)c3)c2)C1
inhibition in vivo at 10 mg/kg (Mus musculus [2]): 81%

solubility [1]: 833 µM (≈ 348 µg/mL)
SMILES: CC(C)c1cc(NC(=O)n2ccc3cc(Oc4ncnc5c4CCNC5)ccc32)n[nH]1
inhibition in vivo at 10 mg/kg (Mus musculus [2]): 0%

Cmax/dose [3]: 5293 nM/mg/kg | Cp/dose (Plasma [4]): 6 nM/mg/kg | Cmax/dose [6]: 337 nM/mg/kg | half-life [7]: 1.2 h | AUC/dose [8]: 92954 nM·h/mg/kg | solubility [1]: 110 µM (≈ 44.3 µg/mL) | AUC (Rattus norvegicus [9]): 29.4 µM·h | Cmax [10]: 11 µM | Vd [11]: 0.5 L/kg | F (Rattus norvegicus [12]): 100% | AUC/dose [14]: 2692 nM·h/mg/kg | Cmax/dose (Plasma [15]): 3225 nM/mg/kg | Druguptake/dose [16]: 65 nM/mg/kg | AUC/dose (Plasma [18]): 15014 nM·h/mg/kg | Druguptake/dose [19]: 3344 nM/mg/kg
SMILES: O=C(Nc1cc(C2CC2)on1)n1ccc2cc(Oc3ncnc4c3CNC4)ccc21
IC50 [5]: > 30 µM | inhibition in vivo at 10 mg/kg (Mus musculus [2]): 98% | ED50 (Rattus norvegicus [13]): 0.7 mg/kg | ED90 (Rattus norvegicus [13]): 2.7 mg/kg | ED50 (Mus musculus [17]): 1.8 mg/kg | ED90 (Mus musculus [17]): 4.8 mg/kg

solubility [1]: 167 µM (≈ 72.2 µg/mL)
SMILES: CC(C)(C)c1cc(NC(=O)n2ccc3cc(Oc4ncnc5c4CCNC5)ccc32)no1
IC50 [5]: 7 µM | inhibition in vivo at 10 mg/kg (Mus musculus [2]): 83%

Cmax/dose [20]: 15 nM/mg/kg | AUC/dose (Plasma [21]): 166 nM·h/mg/kg | solubility [1]: 252 µM (≈ 108 µg/mL) | Druguptake/dose [22]: 102 nM/mg/kg | Druguptake/dose [23]: 13 nM/mg/kg | AUC/dose [24]: 2386 nM·h/mg/kg | half-life [25]: 2.7 h | Cp/dose (Plasma [26]): 0.7 nM/mg/kg | Cmax [27]: 0.505 µM | Cmax/dose (Plasma [28]): 33 nM/mg/kg | AUC (Rattus norvegicus [29]): 1.12 µM·h | AUC/dose [30]: 310 nM·h/mg/kg | F (Rattus norvegicus [31]): 51% | Vd [32]: 22 L/kg | Cmax/dose [33]: 110 nM/mg/kg
SMILES: CC1(c2cc(NC(=O)n3ccc4cc(Oc5ncnc6c5CCNC6)ccc43)n[nH]2)CC1
inhibition in vivo at 10 mg/kg (Mus musculus [2]): 64% | ED50 (Rattus norvegicus [13]): 2.7 mg/kg | ED90 (Rattus norvegicus [13]): 13.6 mg/kg | ED50 (Mus musculus [17]): 7.8 mg/kg | ED90 (Mus musculus [17]): 25.3 mg/kg
